Experimental data taken from ChEMBL document CHEMBL1146196, “Bactericidal activity and resistance development profiling of dalbavancin” (2007).
Converted amounts (≈) assume the structure as drawn. The source made the active and inactive calls. The rule behind the calls is not given here.

Columns and labels:
Enterococcus faecium [1] = assay: Antimicrobial activity against vancomycin-susceptible Enterococcus faecium FB767191
Enterococcus faecium [2] = assay: Antimicrobial activity against vancomycin-susceptible Enterococcus faecium FB769334
Streptococcus pyogenes [3] = assay: Antimicrobial activity against erythromycin-resistant Streptococcus pyogenes FB764371 by broth microdilution method; assay type: functional
Summary of the method: (§1)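 Clinical US hospital isolates. The medium was supplemented with 2 to 5% lysed horse blood.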

Staphylococcus aureus [4] = assay: Bacterial killing activity of methicillin-resistant Staphylococcus aureus at 0.25 ug/ml; assay type: functional, organism-based
Summary of the method: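 Time-kill per CLSI with a starting inoculum of approximately 10^7 CFU/ml. Dalbavancin was tested at 0.25, 1, 4 and 16 µg/ml, chosen to reflect free plasma levels plus a lower level. Viable counts were taken over 24 h and reported as log10 decrease.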

[5] = system: Staphylococcus epidermidis; assay: Antimicrobial activity against methicillin-resistant Staphylococcus epidermidis FB896283 by broth microdilution method; assay type: functional
Summary of the method: (§2)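 Clinical staphylococcal isolates from US hospitals with known resistance phenotypes.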

Staphylococcus aureus [6] = assay: Bacterial killing activity of methicillin-susceptible Staphylococcus aureus at 0.25 ug/ml; assay type: functional, organism-based
Summary of the method: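 Time-kill per CLSI; inoculum approximately 10^7 CFU/ml; dalbavancin at 0.25, 1, 4 and 16 µg/ml; viable counts after 24 h exposure, expressed as log10 reduction.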

Staphylococcus aureus [7] = assay: Antimicrobial activity against methicillin-susceptible Staphylococcus aureus FB1050986 by broth microdilution method; assay type: functional
Summary of the method: as §2

Staphylococcus aureus [8] = assay: Antimicrobial activity against vancomycin-intermediate Staphylococcus aureus FB988644; assay type: functional
[9] = system: Staphylococcus haemolyticus; assay: Antimicrobial activity against Staphylococcus haemolyticus FB954177 by broth microdilution method; assay type: functional
Streptococcus pyogenes [10] = assay: Antimicrobial activity against erythromycin-susceptible Streptococcus pyogenes FB1041626 by broth microdilution method; assay type: functional
Summary of the method: as §1

Enterococcus faecalis [11] = assay: Antimicrobial activity against vancomycin-susceptible Enterococcus faecalis FB766323; assay type: functional
Staphylococcus aureus [12] = assay: Antimicrobial activity against methicillin-resistant Staphylococcus aureus FB1065524 by broth microdilution method; assay type: functional
Summary of the method: as §2

[13] = system: Staphylococcus epidermidis; assay: Antimicrobial activity against methicillin-resistant Staphylococcus epidermidis FB758988 by broth microdilution method; assay type: functional
Summary of the method: as §2

Enterococcus faecalis [14] = assay: Antimicrobial activity against vancomycin-susceptible Enterococcus faecalis FB766782; assay type: functional
Staphylococcus aureus [15] = assay: Antimicrobial activity against methicillin-susceptible Staphylococcus aureus FB892379 by broth microdilution method; assay type: functional
Summary of the method: as §2

Streptococcus pyogenes [16] = assay: Bacterial killing activity of Streptococcus pyogenes at 0.25 ug/ml; assay type: functional
Summary of the method: (§3)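 CLSI time-kill in medium with 2 to 5% lysed horse blood; starting inoculum approximately 10^7 CFU/ml; dalbavancin at 0.25, 1, 4 and 16 µg/ml; viable counts followed to 24 h, killing expressed as log10 decrease.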

Streptococcus pyogenes [17] = assay: Antimicrobial activity against erythromycin-susceptible Streptococcus pyogenes FB1041775 by broth microdilution method; assay type: functional
Streptococcus pyogenes [18] = assay: Bacterial killing activity of Streptococcus pyogenes at >=1 ug/ml; assay type: functional
Summary of the method: as §3

[19] = system: Staphylococcus haemolyticus; assay: Antimicrobial activity against Staphylococcus haemolyticus FB953975 by broth microdilution method; assay type: functional
[20] = system: Staphylococcus epidermidis; assay: Antimicrobial activity against methicillin-resistant Staphylococcus epidermidis FB750345 by broth microdilution method; assay type: functional
Summary of the method: as §2

Staphylococcus aureus [21] = assay: Antimicrobial activity against methicillin-resistant Staphylococcus aureus FB1051634 by broth microdilution method; assay type: functional
Summary of the method: as §2

Staphylococcus aureus [22] = assay: Bacterial killing activity of methicillin-resistant Staphylococcus aureus at 8 to 32 ug/ml; assay type: functional
Staphylococcus aureus [23] = assay: Bacterial killing activity of methicillin-susceptible Staphylococcus aureus at 8 to 32 ug/ml; assay type: functional
Streptococcus pyogenes [24] = assay: Bactericidal activity against Streptococcus pyogenes; assay type: functional
Staphylococcus aureus [25] = assay: Bacterial killing activity of vancomycin-intermediate Staphylococcus aureus at 8 to 32 ug/ml; assay type: functional

Row | Compound | MBC (Enterococcus faecium [1]) | MBC (Enterococcus faecium [2]) | MBC (Streptococcus pyogenes [3]) | MBC [5] | MBC (Staphylococcus aureus [7]) | MBC (Staphylococcus aureus [8]) | MBC [9] | MIC [9] | MBC (Streptococcus pyogenes [10]) | MBC (Enterococcus faecalis [11]) | MBC (Staphylococcus aureus [12]) | MBC [13] | MBC (Enterococcus faecalis [14]) | MBC (Staphylococcus aureus [15]) | MBC (Streptococcus pyogenes [17]) | MBC [19] | MIC [19] | MBC [20] | MBC (Staphylococcus aureus [21]) | further results
1 | CN[C@H]1C(=O)N[C@@H]2Cc3ccc(cc3)Oc3cc4cc(c3O[C@@H]3O[C@H](C(=O)O)[C@@H](O)[C@H](O)[C@H]3NC(=O)CCCCCCCCC(C)C)Oc3ccc(cc3Cl)[C@@H](O)[C@@H]3NC(=O)[C@H](NC(=O)[C@@H]4NC(=O)[C@@H](NC2=O)c2cc(cc(O)c2Cl)Oc2cc1ccc2O)c1ccc(O)c(c1)-c1c(O[C@H]2O[C@H](CO)[C@@H](O)[C@H](O)[C@@H]2O)cc(O)cc1[C@@H](C(=O)NCCCN(C)C)NC3=O [DALBAVANCIN] | 2 µg/mL (≈ 1.1 µM) | 2 µg/mL (≈ 1.1 µM) | 0.008 µg/mL (≈ 0.0044 µM) | 0.03 µg/mL (≈ 0.0165 µM) | 1 µg/mL (≈ 0.55 µM) | 2 µg/mL (≈ 1.1 µM) | 0.12 µg/mL (≈ 0.0661 µM) | 0.03 µg/mL (≈ 0.0165 µM) | 0.008 µg/mL (≈ 0.0044 µM) | 8 µg/mL (≈ 4.4 µM) | 0.5 µg/mL (≈ 0.275 µM) | 0.06 µg/mL (≈ 0.033 µM) | 4 µg/mL (≈ 2.2 µM) | 0.06 µg/mL (≈ 0.033 µM) | 0.25 µg/mL (≈ 0.138 µM) | 0.25 µg/mL (≈ 0.138 µM) | 0.12 µg/mL (≈ 0.0661 µM) | 0.06 µg/mL (≈ 0.033 µM) | 0.06 µg/mL (≈ 0.033 µM) | MIC (Enterococcus faecium [1]): 0.03 µg/mL (≈ 0.0165 µM); MIC (Enterococcus faecium [2]): 0.015 µg/mL (≈ 0.00826 µM); MIC (Streptococcus pyogenes [3]): 0.008 µg/mL (≈ 0.0044 µM); Activity (Staphylococcus aureus [4]): Active; MIC [5]: 0.03 µg/mL (≈ 0.0165 µM); Activity (Staphylococcus aureus [6]): Active; MIC (Staphylococcus aureus [7]): 0.06 µg/mL (≈ 0.033 µM); MIC (Staphylococcus aureus [8]): 1 µg/mL (≈ 0.55 µM); MIC (Streptococcus pyogenes [10]): 0.008 µg/mL (≈ 0.0044 µM); MIC (Enterococcus faecalis [11]): 0.03 µg/mL (≈ 0.0165 µM); MIC (Staphylococcus aureus [12]): 0.06 µg/mL (≈ 0.033 µM); MIC [13]: 0.06 µg/mL (≈ 0.033 µM); MIC (Enterococcus faecalis [14]): 0.06 µg/mL (≈ 0.033 µM); MIC (Staphylococcus aureus [15]): 0.06 µg/mL (≈ 0.033 µM); Log10 cfu (Streptococcus pyogenes [16]): >3; MIC (Streptococcus pyogenes [17]): 0.008 µg/mL (≈ 0.0044 µM); Log10 cfu (Streptococcus pyogenes [18]): 5; MIC [20]: 0.06 µg/mL (≈ 0.033 µM); MIC (Staphylococcus aureus [21]): 0.06 µg/mL (≈ 0.033 µM)
2 | CN[C@H](CC(C)C)C(=O)N[C@H]1C(=O)N[C@@H](CC(N)=O)C(=O)N[C@H]2C(=O)N[C@H]3C(=O)N[C@H](C(=O)N[C@H](C(=O)O)c4cc(O)cc(O)c4-c4cc3ccc4O)[C@H](O)c3ccc(c(Cl)c3)Oc3cc2cc(c3O[C@@H]2O[C@H](CO)[C@@H](O)[C@H](O)[C@H]2O[C@H]2C[C@](C)(N)[C@H](O)[C@H](C)O2)Oc2ccc(cc2Cl)[C@H]1O [VANCOMYCIN] | > 32 µg/mL | 16 µg/mL (≈ 11 µM) | 0.5 µg/mL (≈ 0.345 µM) | 2 µg/mL (≈ 1.38 µM) | 2 µg/mL (≈ 1.38 µM) | 8 µg/mL (≈ 5.52 µM) | > 32 µg/mL | 1 µg/mL (≈ 0.69 µM) | 0.5 µg/mL (≈ 0.345 µM) | > 32 µg/mL | 1 µg/mL (≈ 0.69 µM) | 2 µg/mL (≈ 1.38 µM) | > 32 µg/mL | 1 µg/mL (≈ 0.69 µM) | > 2 µg/mL | 4 µg/mL (≈ 2.76 µM) | 4 µg/mL (≈ 2.76 µM) | 2 µg/mL (≈ 1.38 µM) | 1 µg/mL (≈ 0.69 µM) | Log10 cfu (Staphylococcus aureus [22]): >=3; Log10 cfu (Staphylococcus aureus [23]): >=3; Log10 cfu (Streptococcus pyogenes [24]): <2; Log10 cfu (Staphylococcus aureus [25]): >=3
